High-throughput results from PubChem BioAssay.
Most compounds without a hit are left out; they make up all but 1.9% or so of the library.
Rtt109 Vps75 = blocks Candida albicans Rtt109/Vps75 acetyltransferase activity; Q5AAJ8; purified Rtt109/Vps75, ThioGlo CoA-SH fluorescence, 4 h; inhibition, % at 34.9 µM; actives 0.16% (n = 330,000); AID 540336;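 active = inhibition of at least 50% in every replicate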
FGF22 binding = shifts melting point of recombinant human FGF22; activity (Tm shift, normalised), % at 9.99 µM; AID 651658; actives 1.5% (n = 340,000); recombinant FGF22 thermal shift, SYPRO orange fluorescence; percent of sucrose octasulfate shift, DMSO zero;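 active = mean Tm shift, scaled 0 neutral to 100 positive control, at about 1.3% or above, every replicate too, limit read from the data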
Target sequence (Q9HCT0 whole entry, looked up): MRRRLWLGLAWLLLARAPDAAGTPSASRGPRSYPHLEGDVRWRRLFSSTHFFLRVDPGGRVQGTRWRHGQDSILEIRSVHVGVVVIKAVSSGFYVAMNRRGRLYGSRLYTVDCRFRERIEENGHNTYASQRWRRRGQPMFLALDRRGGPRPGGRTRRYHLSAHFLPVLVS
ASAP1 inh = ASAP1 ArfGAP inhibition; AID 624377; ASAP1-stimulated ARF1 GTP hydrolysis, GDP FP detection; actives 0.19% (n = 360,000); inhibition, % at 16.5 µM; in the data active = inhibition above about 25%
Efflux pump mplx = blocks antifungal efflux pumps in multiplex yeast assay | S. cerevisiae Candida pump triplex, Nile Red efflux | inhibition, % at 10 µM | actives 0.44% (n = 330,000);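 active = plate passing quality check with inhibition over a set limit, or well fluorescence over plate mean plus 4 SD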;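 also: Nile Red retained in pooled yeast measured as flow cytometry median fluorescence; higher means more Nile Red kept so more efflux inhibition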
ARFGAP1 inh = inhibits rat ARF GTPase activating protein 1; actives 0.26% (n = 360,000); AID 651572; Arfgap1-stimulated ARF1 GTP hydrolysis, GDP FP detection; inhibition, % at 16.5 µM; Q62848;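 active = inhibition above a per-plate limit, mean inhibition of low control wells plus 3 SD, cut at about 25% in these data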
Target sequence (Q62848 1-136 limits assumed): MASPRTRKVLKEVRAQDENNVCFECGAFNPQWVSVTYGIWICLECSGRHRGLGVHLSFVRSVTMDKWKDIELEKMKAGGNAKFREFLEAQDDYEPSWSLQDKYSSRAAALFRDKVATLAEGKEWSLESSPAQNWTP
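material = rat Arfgap1 catalytic domain, aa 1-136 | also added = human ARF1(Δ1-17)-GTP substrate | compound dosing = one concentration, 16.5 µM, DMSO 1.26% | times = GTP hydrolysis reaction 2 h at 25 °C | measured by = FP, GDP Alexa 633 tracer displaced from anti-GDP antibody, 620/688 nm | evaluation = percent inhibition of Arfgap1-stimulated GTP hydrolysis | replication = single well per compound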
Of the large screens only hits and unclear results are named; the others gave an inactive call.

Cn1c(=O)c2nc3ccccc3nc2n(C)c1=O	FGF22 binding 43.4
CN(C)CCCOc1ccc(-c2cccc3nncn23)cn1	FGF22 binding 43.4 (no result: Rtt109 Vps75, Efflux pump mplx)
O=C(CSCc1ccccc1)NCCCN1CCOCC1	FGF22 binding 44.2
CCN(CC)C(=O)Cn1c(=O)n(C)c2ccccc21	none (no result: FGF22 binding)
CCN(CCn1cccn1)C(=O)CCc1nnc(CCc2ccccc2OC)o1	FGF22 binding 43.8 (no result: Rtt109 Vps75)
COC(=O)c1c(NC(=O)CSc2nnc(Cn3nnc4ccccc43)n2C)sc(C)c1C	none (no result: Rtt109 Vps75)
CCN(CC)S(=O)(=O)c1ccc(N(C)C)c(NC(=O)CC(NC(C)=O)c2ccccc2)c1 (configuration not stated)	none (no result: FGF22 binding, ASAP1 inh, ARFGAP1 inh)
Cc1ccccc1Nc1nnc(SCC2CCCCO2)s1 (configuration not stated)	Rtt109 Vps75 51.3
CCCCOc1ccc(C(=O)NCC(=O)OC2CCOC2=O)cc1 (configuration not stated)	none (no result: FGF22 binding)
CCOCc1[nH]c(=S)[nH]c(=O)c1Cc1ccc(OCC)cc1	FGF22 binding 43
Cc1ccc(S(=O)(=O)Nc2ccc(O)c3ncccc23)cc1	none
CCC(Sc1nc(C)cc(C)n1)C(=O)Nc1cc(C)on1 (configuration not stated)	FGF22 binding 43.5
O=C(Nc1ccc(Cn2cccn2)cc1)c1ccc(COc2ccc(Br)cc2)cc1	none (no result: FGF22 binding)
COc1ccc(/C=N/NC(=O)c2nc(-c3ccccc3)cc(-c3ccccc3)n2)cc1	none (no result: FGF22 binding)
C[C@@H]1CCCCO[C@H](CN(C)C(=O)CCC(F)(F)F)[C@H](C)CN([C@@H](C)CO)C(=O)c2cc(NC(=O)Nc3ccccc3)ccc2O1	none (no result: Rtt109 Vps75, ASAP1 inh, Efflux pump mplx, ARFGAP1 inh)
CN(CC(=O)NCCN1CCOCC1)S(=O)(=O)c1ccc(Cl)cc1	FGF22 binding 43
CCCS(=O)(=O)N1CCN(Cc2c[nH]c3ccccc23)CC1	FGF22 binding 43.0
CC1(c2ccc3noc(-c4cccc(F)c4)c3c2)OCCO1	none
CC(=O)Nc1ccc(Nc2nc(Cl)nc(Nc3ccc(NC(C)=O)cc3)n2)cc1	FGF22 binding 44
Cc1ccc(S(=O)(=O)Nc2ccc(O)c3cccnc23)cc1	Rtt109 Vps75 128
CCC1(C)COC(C)(CC(=O)NNC(=O)Nc2ccccc2)OC1 (configuration not stated)	FGF22 binding 44
Clc1ccc(-c2cnn3c(-c4ccncc4)ccnc23)cc1	FGF22 binding 44
CC(N=C1CC(C)(C)CC(=O)/C1=C(/O)CCCN1C(=O)c2ccccc2C1=O)C(=O)O (configuration not stated)	FGF22 binding 42.9
Cc1ccc(C)n1-c1ccc(C(=O)Nc2ccccc2)cc1	FGF22 binding 43 (no result: Rtt109 Vps75)
COc1ccc(CC(=O)Nc2cc(S(=O)(=O)N3CCOCC3)ccc2N2CCCC2)cc1	FGF22 binding 43 (no result: Rtt109 Vps75, Efflux pump mplx)
Cc1onc(-c2c(Cl)cccc2Cl)c1C(=O)NC(=S)N1CCOCC1	none
Cc1ccccc1Nc1nnc(SCc2cc([N+](=O)[O-])cc3c2OCOC3)s1	none (no result: ASAP1 inh, ARFGAP1 inh)
CCOC(=O)c1cnc(-c2ccccc2)nc1N1CC(C)OC(C)C1 (configuration not stated)	Rtt109 Vps75 inconclusive, FGF22 binding 43
Cc1cc(C)c(C(CC(=O)c2cccs2)C(C#N)C#N)c(C)c1 (configuration not stated)	none
Cc1noc(C)c1NC(=O)Nc1ccc2c(c1)C(=O)N([C@H](C)CO)C[C@H](C)[C@@H](CN(C)Cc1ccc(C(F)(F)F)cc1)O2	none (no result: Rtt109 Vps75, ASAP1 inh, Efflux pump mplx, ARFGAP1 inh)
Cc1ccccc1OCc1csc(N)n1	FGF22 binding 43.0
Cc1ccc(C(NC(=O)N2CCOCC2)C(Cl)Cl)cc1F (configuration not stated)	none (no result: Rtt109 Vps75, FGF22 binding)
N/C(=N\OC(=O)c1ccc([N+](=O)[O-])cc1)c1cccnc1	none
COc1ccc(C(C)=O)cc1COC(=O)c1ccc2c(c1)OCO2	none (no result: Rtt109 Vps75, FGF22 binding)
Clc1ccc(-c2nc3ccccn3c2CN2CCOCC2)cc1	none (no result: FGF22 binding)
COc1cc(/C=C/c2nc(N)nc(-c3ccccc3O)n2)cc(OC)c1OC	none (no result: FGF22 binding)
COCCNC(=O)C(=O)N/N=C(\C)CC(=O)Nc1cccnc1	FGF22 binding 44
C/C(=N\NC(=O)c1ccc(F)cc1)c1ccc(N2CCOCC2)cc1	none
Cc1ncc([N+](=O)[O-])n1CC(=O)Nc1ccccc1	FGF22 binding 43.0
Clc1ccccc1OCc1nc(-c2ccncc2)no1	none (no result: FGF22 binding)
Cc1nnc(SCc2cc([N+](=O)[O-])cc3c2OCOC3)n(N)c1=O	FGF22 binding 42.9
O=C(O)c1ccc(NC2=C(N3CCOCC3)C(=O)c3ccccc3C2=O)cc1	none (no result: FGF22 binding)
